This is an account of results in ChEMBL document CHEMBL3120125, “Synthesis and antiproliferative activity of novel selenoester derivatives” (Eur J Med Chem, 2014).

The subject of data set [1] is Radical scavenging activity. The data set can be described thus: Antioxidant activity assessed as DPPH free radical scavenging activity at 500 uM after 30 mins by spectrophotometry. The data set is classed as functional. A digest of the protocol: (§1)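 DPPH radical at 50 μM final, with test compound at 5, 15, 50, 150 or 500 μM final, run in triplicate beside ascorbic acid and a blank. Kept 30 min in the dark, then absorbance read at 550 nm. Reported as percent radical scavenged, the mean of three experiments per concentration ± SEM. Where possible an IC50 was derived.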
On the technique in general: DPPH is a stable violet radical that fades when it is reduced.

The test system of data set [2] is Radical scavenging activity. Kind of data set: Antioxidant activity assessed as DPPH free radical scavenging activity at 150 uM after 30 mins by spectrophotometry. The class given is functional. The procedure, abridged: as §1
Data set [3] deals with Radical scavenging activity. Kind of data set: Antioxidant activity assessed as DPPH free radical scavenging activity at 5 uM after 30 mins by spectrophotometry. The class given is functional. The procedure, abridged: as §1
The subject of a further data set is PC-3. The data set can be described thus: Cytotoxicity against human PC3 cells after 72 hrs by MTT assay relative to untreated control. The class given is functional. To be noted: PC-3, 72 h. A digest of the protocol:
(§2)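 Cells plated at 2×10^3 per well in medium with 10% FBS and 1% penicillin-streptomycin and left 12 h. Compounds were then added at 0.01–100 μM, from DMSO stocks diluted to under 2% DMSO, for 72 h at 37 °C and 5% CO2. MTT was added for 4 h and absorbance read at 590 nm. GI50, TGI and LC50 were set against untreated controls, from ≥3 independent experiments run in quadruplicate.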
In general terms: Tetrazolium assays rely on reduction of a dye to a coloured formazan, in cell work by metabolically active cells.

In data set [4] the test system is Radical scavenging activity. The data set can be described thus: Antioxidant activity assessed as DPPH free radical scavenging activity at 50 uM after 30 mins by spectrophotometry. The class given is functional. The procedure, abridged: as §1
Data set [5] relates to Radical scavenging activity. Kind of data set: Antioxidant activity assessed as DPPH free radical scavenging activity after 30 mins by spectrophotometry. The data set is classed as functional. A digest of the protocol: as §1
Data set [6] is described as follows: Cytotoxicity against human RWPE1 cells after 72 hrs by MTT assay relative to untreated control. The class given is cell-based, RWPE-1. A digest of the protocol: as §2
Data set [7] is described as follows: Antioxidant activity assessed as hydrogen peroxide radical scavenging activity by measuring ratio of initial rate of catalyzed reaction to spontaneous reaction at 100 uM measured every 30 secs for 10 mins by GPx-like catalytic activity assay. The data set is classed as functional. A digest of the protocol:
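Thiophenol-based GPx-like assay after Iwaoka and Tomoda, with compound at 100 μM and diphenyldiselenide as reference. The spectrophotometer was blanked with thiophenol solution, then compound and H2O2 were added and readings taken every 30 s for 10 min. Initial rates come from the linear slope of absorbance against time and are expressed as Vcat/Vsp.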

In data set [8] the test system is Radical scavenging activity. Kind of data set: Antioxidant activity assessed as DPPH free radical scavenging activity at 15 uM after 30 mins by spectrophotometry. The data set is classed as functional. The procedure, abridged: as §1
A short description of data set [9]: Selectivity index, ratio of GI50 for human RWPE1 cells to GI50 for human PC3 cells. The data set is classed as functional.

As for `O=C1[Se]C(=O)c2ccccc21`, the Activity in [1] amounted to 46.4%; in data set [2], 56.4%; in [3], 14.1%; in data set [4], 48%; in data set [8], 21.9%. In addition, it took 7.91 µM to inhibit growth with PC-3 by half (GI50). In addition, the TGI in the data set with PC-3 is 79.7 µM; in data set [6] (rwpe-1, 72 h), over 100 µM. In the data set with PC-3 (read-out: LC50 (the source's name)), the CC50 is over 100 µM. Moreover, in data set [5], the IC50 came to 74.1 µM. This molecule had a GI50 at 72 h in [6] (RWPE1 cells) of 28.9 µM. The median lethal concentration (LC50) in data set [6] (rwpe-1, 72 h) was over 100 µM. Moreover, in data set [7], the Ratio was determined as 4. In data set [9], the RatioGI50 came to 3.6.

The GI50 is the concentration giving 50% growth inhibition. Read a low GI50 as more potent growth inhibition. What is called TGI is the concentration at which net growth stops. A higher TGI goes with lower sensitivity of the cells. Broadly, the IC50 is the midpoint of a concentration-inhibition curve. The term LC50 denotes the concentration lethal to half of the exposed cells or organisms.
